Measured values from different studies.
ADRA1B: Alpha-1B adrenergic receptor (ADRA1B, Homo sapiens, UniProt P35368)
P2RY14: P2Y purinoceptor 14 (P2RY14, Homo sapiens, UniProt Q15391)
Nuclear receptor subfamily 4 group A member 2: Nuclear receptor subfamily 4 group A member 2 (Homo sapiens, UniProt P43354)

Cc1cc(Oc2ncccc2CN2CCN(c3ccc(Cl)cc3)CC2)ccc1-c1c(C)c(=O)[nH]c(=O)n1C  Ki (ADRA1B; ligand displacement; radioligand): 2.59 µM
Cn1nccc1-c1ccc(-c2cc(C(=O)O)cc3cc(-c4ccc(C(F)(F)F)cc4)ccc23)cc1  Ki (P2RY14; ligand displacement in cells; flow cytometry): 0.0284 µM
Cc1cc(Oc2ncccc2CN2CCN(c3ccccc3C#N)CC2)ccc1-c1c(C)c(=O)[nH]c(=O)n1C  Ki (ADRA1B; ligand displacement; radioligand): 0.464 µM
CCN(CC)Cc1cc(Nc2ccnc3cc(Cl)ccc23)ccc1O  Kd (Nuclear receptor subfamily 4 group A member 2; binding; ITC): 2.7 µM
O=C(O)c1cc(-c2ccc(-c3ccc(Cl)s3)cc2)c2ccc(-c3ccc(C(F)(F)F)cc3)cc2c1  Ki (P2RY14; ligand displacement in cells; flow cytometry): 1.19 µM
CCCCCCCCCCCCCCCC(=O)OC[C@H](COP(=O)(O)O[C@H]1[C@H](O)[C@@H](OP(=O)(O)O)[C@H](OP(=O)(O)O)[C@@H](OP(=O)(O)O)[C@H]1O)OC(=O)CCCCCCCCCCCCCCC  Kd (Heat shock protein beta-1 (HSPB1, Homo sapiens, UniProt P04792); binding; MST): 0.188 µM
CCN(CC)CCCC(C)Nc1ccnc2cc(Cl)ccc12 (stereo not drawn)  Kd (Nuclear receptor subfamily 4 group A member 2; binding; ITC): 6.8 µM
Cc1cc(Oc2ncccc2CN2CCN(c3cccc(C)c3C)CC2)ccc1-c1c(C)c(=O)[nH]c(=O)n1C  Ki (ADRA1B; ligand displacement; radioligand): 4.42 µM
CN1C(C(=O)Nc2ccccn2)=C(O)c2sc(Cl)cc2S1(=O)=O  Kd (Nuclear receptor subfamily 4 group A member 2; binding; ITC): 1.4 µM
O=C(O)c1cc(-c2ccc(-n3cc(CCO)nn3)cc2)c2ccc(-c3ccc(C(F)(F)F)cc3)cc2c1  Ki (P2RY14; ligand displacement in cells; flow cytometry): 0.089 µM
COc1cccc2c(Nc3ccc4[nH]c(C(=O)N/N=C/c5ccc(SC)cc5)cc4c3)cc(C)nc12  Kd (Nuclear receptor subfamily 4 group A member 2; binding; ITC): 2.8 µM
O=C(O)c1cc(-c2ccc(-n3ccnn3)cc2)c2ccc(-c3ccc(C(F)(F)F)cc3)cc2c1  Ki (P2RY14; ligand displacement in cells; flow cytometry): 0.0142 µM
Nc1ncnc2c1ncn2[C@@H]1O[C@H](COP(=O)(O)OP(=O)(O)OP(=O)(O)O)[C@@H](O)[C@H]1O  Kd (P2X purinoceptor 7 (P2RX7, Homo sapiens, UniProt Q99572); binding; SPR): 224 µM
Cc1cc(Oc2ncccc2CN2CCN(c3cccc(F)c3)CC2)ccc1-c1c(C)c(=O)[nH]c(=O)n1C  Ki (ADRA1B; ligand displacement; radioligand): 3.02 µM
O=C(O)c1cc(-c2ccc([C@H]3C[C@H]4C[C@@H]3CN4)cc2)c2ccc(-c3ccc(C(F)(F)F)cc3)cc2c1  Ki (P2RY14; ligand displacement; flow cytometry): 0.00181 µM
